The results in this text go back to ChEMBL document CHEMBL4402576, “Discovery and Development of Small-Molecule Inhibitors of Glycogen Synthase” (J Med Chem, 2020).

Calls of active or inactive are those of the source. The calls are words filed in the database; no cut-off is given here. Where only a bound is given, the exact number is not on record here.

A short description of assay [1]: Inhibition of recombinant His-tagged yeast GYS2P expressed in Escherichia coli BL21(DE3) cells using UDPG as substrate in presence of 0.04 mM G-6-P by 14C-glucose incorporation assay. Also on record: species or system Saccharomyces cerevisiae. In a few lines: (§1)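 His-tagged yeast Gsy2p, expressed in E. coli BL21(DE3) and purified by Ni-NTA then Q-sepharose. Radiochemical incorporation of glucose into glycogen with 0.3 mM UDPG, with or without 0.04 mM G6P. Controls contained 2% (v/v) DMSO. IC50 was fitted by four-parameter logistic. Values are mean ± SEM of at least three independent experiments in duplicate.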

For assay [2], the target named is T1, Glycogen [starch] synthase, muscle (Homo sapiens, UniProt P13807).
T1 sequence (P13807 whole entry): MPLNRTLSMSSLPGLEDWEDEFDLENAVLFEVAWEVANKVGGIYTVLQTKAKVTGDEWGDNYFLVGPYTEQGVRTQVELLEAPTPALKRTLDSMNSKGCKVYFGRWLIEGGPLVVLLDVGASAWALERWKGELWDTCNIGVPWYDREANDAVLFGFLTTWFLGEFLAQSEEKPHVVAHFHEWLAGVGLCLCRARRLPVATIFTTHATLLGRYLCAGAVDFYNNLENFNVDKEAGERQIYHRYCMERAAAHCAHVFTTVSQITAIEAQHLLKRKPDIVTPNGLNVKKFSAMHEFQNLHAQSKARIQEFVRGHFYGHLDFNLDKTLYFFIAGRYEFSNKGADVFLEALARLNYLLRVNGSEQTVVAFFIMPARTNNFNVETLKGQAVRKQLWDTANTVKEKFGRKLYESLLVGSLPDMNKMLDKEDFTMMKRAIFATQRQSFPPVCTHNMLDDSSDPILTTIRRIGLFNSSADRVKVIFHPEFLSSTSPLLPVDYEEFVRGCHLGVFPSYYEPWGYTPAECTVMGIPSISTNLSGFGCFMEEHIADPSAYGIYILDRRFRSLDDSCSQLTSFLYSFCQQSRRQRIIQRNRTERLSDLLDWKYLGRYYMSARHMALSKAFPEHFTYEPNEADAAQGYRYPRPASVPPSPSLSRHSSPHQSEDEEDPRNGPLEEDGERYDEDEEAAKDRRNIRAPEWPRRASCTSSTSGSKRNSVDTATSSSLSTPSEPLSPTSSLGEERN
Kind of assay: Inhibition of C-terminal 6His-tagged wild type human GYS1 using UDPG as substrate in presence of 1 mM G-6-P by 14C-glucose incorporation assay. In a few lines: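 Full-length wild-type hGYS1 with C-terminal 6×His tag in place of the intein-chitin binding domain, Ni-NTA purified. Glucose transfer from UDP-[14C]glucose into glycogen with 0.2 mM UDPG and 1 mM G6P. Controls contained 2% (v/v) DMSO. IC50 was fitted by four-parameter logistic. Values are mean ± SEM of at least three independent experiments in duplicate.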

In assay [3] the test system is Saccharomyces cerevisiae. As to the kind of experiment: Inhibition of recombinant His-tagged yeast GYS2P expressed in Escherichia coli BL21(DE3) cells assessed as enzyme activity at 20 uM using UDPG as substrate in presence of G-6-P by 14C-glucose incorporation assay relative to control. Also on record: scale not given: the % may be the effect or the level left.
Assay [4] is filed under the species Homo sapiens. Kind of assay: Inhibition of C-terminal 6His-tagged human GYS1 delta634S8,11N mutant assessed as enzyme activity at 20 uM using UDPG as substrate in presence of 0.4 mM G-6-P by 14C-glucose incorporation assay relative to control. Also on record: scale not given: the % may be the effect or the level left.
In assay [5] the target is T2, Glycogen [starch] synthase, muscle (Homo sapiens) (UniProt P13807).
T2 sequence (whole entry): T1 sequence (P13807 whole entry)
As to the kind of experiment: Inhibition of C-terminal 6His-tagged wild type human GYS1 assessed as enzyme activity at 20 uM using UDPG as substrate in presence of 1 mM G-6-P by 14C-glucose incorporation assay relative to control. Further details: scale not given: the % may be the effect or the level left.

Assay [6] deals with T1, Glycogen [starch] synthase, muscle. As to the kind of experiment: Competitive inhibition of C-terminal 6His-tagged human GYS1 using UDPG as substrate in presence of G-6-P by 14C-glucose incorporation based Michaelis-Menton plot analysis. Summed up:
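Radiolabel transfer from UDP-[14C]glucose into glycogen. Inhibitor and UDPG concentrations were covaried. Data were fitted to competitive, non-competitive and uncompetitive models, and the model was chosen by goodness of fit and residuals. Controls contained 2% (v/v) DMSO. Values are mean ± SEM of three independent experiments, each in duplicate.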

The nature of assay [7]: Inhibition of recombinant yeast GYS2P Y513L mutant using UDPG as substrate in presence of 7.2 mM G-6-P by 14C-glucose incorporation assay. Also on record: species or system Saccharomyces cerevisiae. Summed up: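 Yeast Gsy2p Y513L mutant, purified like the wild type. Assayed by 14C-glucose incorporation into glycogen with UDPG under saturating 7.2 mM G6P. IC50 curves used triplicate measurements, with three experiments performed.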

Assay [8] has as its target T2, Glycogen [starch] synthase, muscle (Homo sapiens). As to the kind of experiment: Inhibition of glycogen synthase in human HEK293 cell lysates overexpressing mouse PTG at 100 uM using 0.2 mM UDPG as substrate in presence of 1 mM G-6-P by 14C-glucose incorporation assay relative to control. It is filed as subcellular. To be noted: Lysate. In a few lines:
(§2)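 Lysates came from HEK293 cells stably expressing PTG (5.5 mM glucose αMEM, 10% FBS, hygromycin) or from Rat-1 cells (25 mM glucose DMEM, 10% FBS), grown 3–4 days to confluency. Cells were lysed by freezing, scraping and sonication in Tris/EDTA/EGTA/NaF buffer with protease inhibitors and Triton. Assays used 0.15 mg/mL (HEK293-PTG) or 0.75 mg/mL (Rat-1) lysate in 50 mM Tris-HCl pH 7.8 with 6.7 mg/ml glycogen and 2% DMSO. Read-out was [14C]glucose incorporation relative to DMSO control, in triplicate.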

The target of assay [9] is T3, Glycogen [starch] synthase, muscle (Rattus norvegicus) (UniProt A2RRU1).
T3 sequence (whole entry): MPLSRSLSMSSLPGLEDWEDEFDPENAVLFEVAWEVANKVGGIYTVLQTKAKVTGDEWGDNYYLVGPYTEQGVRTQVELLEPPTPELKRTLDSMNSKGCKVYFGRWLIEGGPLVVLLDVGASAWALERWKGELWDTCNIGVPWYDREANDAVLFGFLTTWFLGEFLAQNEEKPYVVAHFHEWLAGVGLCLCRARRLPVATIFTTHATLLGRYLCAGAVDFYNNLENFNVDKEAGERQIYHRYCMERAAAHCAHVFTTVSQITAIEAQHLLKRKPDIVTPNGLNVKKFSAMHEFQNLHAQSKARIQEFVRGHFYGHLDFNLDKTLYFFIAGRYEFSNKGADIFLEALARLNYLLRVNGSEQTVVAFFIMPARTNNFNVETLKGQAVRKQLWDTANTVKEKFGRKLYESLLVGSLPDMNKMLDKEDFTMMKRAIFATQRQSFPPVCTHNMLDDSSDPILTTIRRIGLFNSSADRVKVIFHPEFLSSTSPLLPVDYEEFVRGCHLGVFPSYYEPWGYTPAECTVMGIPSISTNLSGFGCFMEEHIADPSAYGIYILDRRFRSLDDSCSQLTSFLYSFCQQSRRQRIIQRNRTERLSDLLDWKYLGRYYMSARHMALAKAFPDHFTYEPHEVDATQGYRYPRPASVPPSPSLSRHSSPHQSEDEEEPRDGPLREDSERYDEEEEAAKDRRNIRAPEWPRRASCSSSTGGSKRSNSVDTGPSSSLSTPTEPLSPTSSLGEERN
As to the kind of experiment: Inhibition of glycogen synthase in rat-1 fibroblast cell lysates at 100 uM using 0.2 mM UDPG as substrate in presence of 1 mM G-6-P by 14C-glucose incorporation assay relative to control. In kind it is subcellular. The following applies: Lysate. In a few lines: as §2

A short description of assay [10]: Competitive inhibition of recombinant His-tagged yeast GYS2P expressed in Escherichia coli BL21(DE3) cells using UDPG as substrate in presence of G-6-P by 14C-glucose incorporation based Michaelis-Menton plot analysis. Also on record: species or system Saccharomyces cerevisiae. In a few lines:
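Ni-NTA then Q-Sepharose purified enzyme (5 μg/ml) assayed by radiolabelled glucose transfer from UDPG into glycogen. UDPG varied 0.2–8 mM with 7.2 mM G6P, covaried against fixed inhibitor levels, 2% (v/v) DMSO throughout. Data fitted to competitive, non-competitive and uncompetitive models, chosen by goodness-of-fit and residuals. Ki given as mean ± SEM of three independent experiments in duplicate.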

For assay [11], the species on record is Homo sapiens. Kind of assay: Inhibition of C-terminal 6His-tagged human GYS1 delta634S8,11N mutant at 100 uM using UDPG as substrate in presence of 0.4 mM G-6-P by 14C-glucose incorporation assay relative to control.
Assay [12] is described as follows: Inhibition of recombinant His-tagged yeast GYS2P expressed in Escherichia coli BL21(DE3) cells using UDPG as substrate in absence of G-6-P by 14C-glucose incorporation assay. Further details: species or system Saccharomyces cerevisiae. Summed up:
as §1

The nature of assay [13]: Inhibition of C-terminal 6His-tagged human GYS1 delta634S8,11N mutant using UDPG as substrate in presence of 0.4 mM G-6-P by 14C-glucose incorporation assay. Summed up:
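Truncated hGYS1 (residues 635–737 deleted, Ser8/Ser11→Asn, C-terminal 6×His, Ni-NTA purified; activation state ~0.2). Radiolabelled glucose incorporation into glycogen with 0.2 mM UDPG and 0.4 mM G6P. Controls contained 2% (v/v) DMSO. IC50 was fitted by four-parameter logistic. Values are mean ± SEM of at least three independent experiments in duplicate.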

Assay [14] is described as follows: Competitive inhibition of recombinant His-tagged yeast GYS2P expressed in Escherichia coli BL21(DE3) cells using UDPG as substrate in absence of G-6-P by 14C-glucose incorporation based Michaelis-Menton plot analysis. Also on record: species or system Saccharomyces cerevisiae. In a few lines:
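Yeast Gsy2p at 5 μg/ml in a 14C-glucose incorporation assay. UDPG was varied from 0.2 to 8 mM without G6P, and inhibitor was covaried up to 0.8 mM. Data were fitted to competitive, non-competitive and uncompetitive models, and the model was chosen by goodness of fit and residuals. Controls contained 2% (v/v) DMSO. Values are mean ± SEM of three independent experiments in duplicate.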

Assay [15] relates to Saccharomyces cerevisiae. As to the kind of experiment: Inhibition of recombinant His-tagged yeast GYS2P expressed in Escherichia coli BL21(DE3) cells assessed as enzyme activity at 300 uM using UDPG as substrate in presence of G-6-P by 14C-glucose incorporation assay relative to control. Also on record: scale not given: the % may be the effect or the level left.
The species named for assay [16] is Homo sapiens. As to the kind of experiment: Inhibition of C-terminal 6His-tagged human GYS1 delta634S8,11N mutant assessed as enzyme activity at 300 uM using UDPG as substrate in presence of 0.4 mM G-6-P by 14C-glucose incorporation assay relative to control. Further details: scale not given: the % may be the effect or the level left.
Assay [17] deals with T2, Glycogen [starch] synthase, muscle (Homo sapiens). As to the kind of experiment: Inhibition of C-terminal 6His-tagged wild type human GYS1 assessed as enzyme activity at 300 uM using UDPG as substrate in presence of 1 mM G-6-P by 14C-glucose incorporation assay relative to control. Further details: scale not given: the % may be the effect or the level left.
Assay [18] has the same target. As to the kind of experiment: Inhibition of glycogen synthase in human HEK293 cell lysates overexpressing mouse PTG at 100 uM using 0.2 mM UDPG as substrate in presence of 1 mM G-6-P by 14C-glucose incorporation assay. To be noted: Lysate. It is filed as subcellular. In a few lines: as §2
Assay [19] addresses T3, Glycogen [starch] synthase, muscle (Rattus norvegicus). As to the kind of experiment: Inhibition of glycogen synthase in rat-1 fibroblast cell lysates at 100 uM using 0.2 mM UDPG as substrate in presence of 1 mM G-6-P by 14C-glucose incorporation assay. In kind it is subcellular. The following applies: Lysate. In a few lines:
as §2

Take `Oc1ccc(-c2c(-c3ccc(O)c(O)c3O)n[nH]c2C(F)(F)F)cc1`: the IC50 – broadly, the concentration that inhibits the measured activity by half – in assay [1] came to 7.98 µM; in assay [2] it was 2.75 µM; in assay [7] it was 33.6 µM. The Activity in assay [3] is 0.97%; in assay [4], -1.01%; in assay [5] it was -0.26%. Further, the Ki (as a rule, the equilibrium dissociation constant of an inhibitor or competing ligand from its target) in assay [6] was 1310 nM. Also, the inhibition in [8] and in [9] was 100% in each case.

Regarding `O=c1ccn([C@@H]2O[C@H](COP(=O)(O)OP(=O)(O)O)[C@@H](O)[C@H]2O)c(=O)[nH]1` [URIDINE_DIPHOSPHATE], the Ki in assay [10] was 350 µM.

As for `COc1cc(-c2c(-c3ccccc3)ncn2CCC2CCCN2C)ccc1O` (racemic), the inhibition – broadly, the percentage by which the read-out fell short of the control – in assay [11] is above 20%. Besides, the IC50 in assay [1] was 263 µM; in assay [12], 280 µM; in assay [13], 161 µM; in assay [2], 875 µM. Also, the inhibitory constant (Ki) in assay [10] is 370 µM; in assay [14], 290 µM. Besides, the Activity in [15] is 36.5%; in [16], 46.5%; in assay [17] it was 77.1%. For the same compound, the inhibition entry in assay [18] and in [19] was “inactive” throughout.

In the case of `O=C(O)CCc1ccc(-c2ccccc2)n1-c1ccc(O)cc1`, in [2], the IC50 turned out to be 384 µM. Moreover, the values for the Activity in [15], in assay [16] and in [17] were 40.1%, 40.1% and 58.9%, respectively. The inhibition result in assay [18] and in [19] was “inactive” throughout.
